Active and inactive are the calls of the source.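 Rule for the calls, unless noted: active = a full or partial loss of lipid-probe fluorescence in the fish gall bladder, intestine or both, judged by eye; inactive = no fluorescence loss, or compound toxic to the fish.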
Assays:
[1] = inhibitors of TNFa-induced NFkB p65 translocation, primary screen, imaging, HUVEC, MLSMR starter and 10KST1 sets (AID 438;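 active = inhibition above 20% together with a positive visual image hit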;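 note: compound added about 3h40 before a 20 min TNFalpha stimulation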;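 for inhibition: signal is the nuclear over cytoplasmic p65 intensity ratio per well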); conditions: HUVEC TNFa-induced p65 nuclear translocation; cell count: measured here: nuclei count (cytotoxicity indicator), at 2.08 µM; inhibition: at 2 µM, stronger effect = higher value, 0% TNFa-plus-vehicle, 100% no-TNFa wells
[2] = inhibitors of E-selectin induction by TNFa, primary screen, imaging, HUVEC, immunofluorescence, MLSMR starter and 10KST1 sets (AID 487;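 active = visually confirmed hit in the image check and inhibition above 20%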;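 for inhibition: signal is fraction of cell area covered by stained E-selectin grains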;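 for nuclei count: 100% = median nuclei count of all wells on the same plate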); conditions: HUVEC TNFalpha-induced E-selectin immunofluorescence imaging, at 2 µM; inhibition: stronger effect = higher value; nuclei count: measured here: cell number, toxicity
[3] = DUSP6 inhibitors restoring Erk phosphorylation by chemical complementation, primary imaging in DUSP6-transfected HeLa (AID 609;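 active = compounds giving at least 50% inhibition in the cell-based MKP-3 phosphatase rescue imaging test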;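 for inhibition: phospho-Erk level distribution per well compared with pooled transfected vehicle control wells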); conditions: HeLa MKP-3 transfected, phospho-Erk imaging KS statistic, at 10 µM, cells stimulated with TPA for 15 min
[4] = target: Dual specificity protein phosphatase 6 (Homo sapiens) (UniProt Q16828); assay: as above; conditions: HeLa MKP-3 transfected, phospho-Erk imaging KS statistic; at 10 µM; stronger effect = higher value; cells stimulated with TPA for 15 min
Chain of Dual specificity protein phosphatase 6 (Homo sapiens) (Q16828 whole entry, looked up): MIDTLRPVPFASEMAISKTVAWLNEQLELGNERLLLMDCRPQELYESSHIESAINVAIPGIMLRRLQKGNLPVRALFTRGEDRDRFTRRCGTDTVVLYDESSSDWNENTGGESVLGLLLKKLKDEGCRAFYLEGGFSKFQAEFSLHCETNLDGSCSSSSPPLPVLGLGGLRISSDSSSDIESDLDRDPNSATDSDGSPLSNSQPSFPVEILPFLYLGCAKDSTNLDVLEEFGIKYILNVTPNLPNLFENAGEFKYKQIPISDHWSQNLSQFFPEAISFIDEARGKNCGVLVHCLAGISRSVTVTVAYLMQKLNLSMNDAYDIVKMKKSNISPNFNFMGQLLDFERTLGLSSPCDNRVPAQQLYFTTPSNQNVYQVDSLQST

[5] = target: Voltage-gated potassium channel subunit beta-2 (Rattus norvegicus) (UniProt P62483); assay: KvBeta enzyme negative modulators, primary screen, biochemical, NADPH fluorescence (AID 622;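 active = fluorescence slope higher than the sample average by over 3 SD, cut at about -0.22 in these data, passing the limit was not always enough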;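 note: slope of raw intensity against log time taken from 70 to 1610 s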); conditions: recombinant KvBeta, 4-cyanobenzaldehyde reduction, at 10 µM, stronger effect = higher value
Chain of Voltage-gated potassium channel subunit beta-2 (Rattus norvegicus) (P62483 whole entry, looked up): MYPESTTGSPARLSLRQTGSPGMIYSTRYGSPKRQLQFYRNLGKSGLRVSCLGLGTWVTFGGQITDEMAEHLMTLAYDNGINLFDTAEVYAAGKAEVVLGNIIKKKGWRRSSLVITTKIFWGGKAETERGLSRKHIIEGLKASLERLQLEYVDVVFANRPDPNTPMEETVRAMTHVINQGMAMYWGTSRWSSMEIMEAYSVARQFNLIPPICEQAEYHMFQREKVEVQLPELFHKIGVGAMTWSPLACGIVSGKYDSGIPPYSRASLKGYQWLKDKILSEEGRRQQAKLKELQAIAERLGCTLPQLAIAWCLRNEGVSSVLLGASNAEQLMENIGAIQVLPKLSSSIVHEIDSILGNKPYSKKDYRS

[6] = target: Voltage-gated potassium channel subunit beta-2 (Rattus norvegicus) (UniProt P62483); assay: KvBeta positive modulators, primary screen, biochemical, NADPH fluorescence (AID 623;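 active = NADPH fluorescence slope more negative than the mean of all samples by about 3 SD, 99.7% confidence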;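 note: fluorescence intensity change per second fitted from 20 to 320 s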); conditions: Recombinant KvBeta, NADPH fluorescence decrease slope, 10 min; at 10 µM; stronger effect = lower value
[7] = target: Muscarinic acetylcholine receptor M4 (Homo sapiens) (UniProt P08173); assay: compounds altering M4/GIRK thallium flux, either direction, primary screen, M4 allosteric agonist project, cell-based, HEK293 M4/GIRK, BTC-AM (AID 625;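 active = fluorescence slope after compound addition differing from the mean of all tested samples at 99.7% confidence, mostly higher but some lower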;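 note: thallium influx through GIRK channels coupled to M4 in HEK293 cells with BTC-AM dye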); conditions: at 10 µM, actives lie on both sides
Chain of Muscarinic acetylcholine receptor M4 (Homo sapiens) (P08173 whole entry, looked up): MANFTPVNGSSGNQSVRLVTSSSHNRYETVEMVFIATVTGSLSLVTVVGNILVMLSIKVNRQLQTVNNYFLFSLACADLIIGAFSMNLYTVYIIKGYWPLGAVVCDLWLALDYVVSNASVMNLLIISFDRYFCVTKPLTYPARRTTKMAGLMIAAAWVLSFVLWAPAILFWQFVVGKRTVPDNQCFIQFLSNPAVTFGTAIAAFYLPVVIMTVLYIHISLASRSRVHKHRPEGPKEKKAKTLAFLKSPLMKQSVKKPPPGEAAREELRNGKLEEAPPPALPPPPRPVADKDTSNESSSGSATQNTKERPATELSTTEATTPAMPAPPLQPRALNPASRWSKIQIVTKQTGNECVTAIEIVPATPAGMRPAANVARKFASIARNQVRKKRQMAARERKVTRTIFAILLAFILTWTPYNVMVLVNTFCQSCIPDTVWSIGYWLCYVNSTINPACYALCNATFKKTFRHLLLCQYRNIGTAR
Method in brief: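 System: HEK293 cells with M4 receptor and GIRK channels | Incubation: Cells overnight at 37 °C, BTC-AM loading 1 h, reads 2 min total | Technique: Kinetic BTC-AM fluorescence sampled at 1 Hz, 10 s pre-addition baseline | Measure: Post-addition slope, 15–24 s, of baseline-normalized fluorescence | Control set: Carbachol positive, DMSO negative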

[8] = inhibitors of larval lipid processing in zebrafish, primary screen, whole organism, PED6 fluorescence, gall bladder and intestine (AID 686); conditions: Zebrafish larvae PED6 lipid processing, fluorescence scoring; screened at 20 µM (by protocol);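 note: larvae 5 to 7 days old with five fish per well; signal comes from phospholipase A2 cleavage of quenched PED6 carried via bile; overnight exposure to compound and PED6 before scoring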
Method in brief: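 Test system – live zebrafish larvae aged 5-7 days, whole organism · Buffer or medium – E3 fish medium · Reagent – quenched phospholipase substrate PED6, 100 nM final, ingested by larvae · Doses – 20 µM single dose · Incubation – overnight compound and PED6 incubation · Technique – visual fluorescence microscopy scoring of gall bladder, gut · Read-out basis – visual per-well fluorescence inhibition score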

[9] = inhibitors of Chlamydomonas gravitaxis, primary screen, whole organism, Chlamydomonas reinhardtii, WT vs cilia-less mutant, absorbance, 96-well (AID 463189;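 active = inhibition at or above 50% relative to wild type and mutant plate controls; inactive = inhibition below 50%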;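 note: 0% = wild type cc124 cells in DMSO and 100% = ciliumless bld1 mutant cells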); conditions: OD600 absorbance, 2 days, at 10 µM, stronger effect = higher value
[10] = measured here: cell density z-score
[11] = measured here: nuclear c-Myc green intensity z-score
[12] = measured here: nuclear pErk red intensity z-score, stronger effect = higher value

| Structure (SMILES) | cell count [1] | inhibition [1] | inhibition [2] | nuclei count [2] | z-score [3, 10] | z-score [3, 11] | z-score [3, 12] | inhibition [4] | fluorescence slope [5] | NADPH fluorescence slope [6] | fluorescence slope [7] | outcome [8] | inhibition [9] |
| --- | --- | --- | --- | --- | --- | --- | --- | --- | --- | --- | --- | --- | --- |
| Cc1ccccc1N1C(=O)CC(Sc2nnc(-c3ccccc3)o2)C1=O (stereo not given) | 482 | -2.4% (inactive) | -29.2% (inactive) | 177% | -0.982 | -1.28 | 2.47 | 5.95% (inactive) | -0.383 (inactive) | -3.3e-05 (inactive) | 0.00539 (inactive) | inactive | 57.7% (active) |
| COc1ccccc1C1/C(=C(\O)c2ccc3c(c2)OCCO3)C(=O)C(=O)N1CCCN(C)C (stereo not given) | 402 | 2.9% (inactive) | -18% (inactive) | 134% | 1.75 | -0.784 | 1.05 | -4.78% (inactive) | -0.456 (inactive) | -7.9e-05 (inactive) | 0.00501 (inactive) | inactive | 12.8% (inactive) |
| CCOC(=O)c1c(N)sc(=S)c2c1CCC2 | 618 | -6.2% (inactive) | -92.1% (inactive) | 139% | 0.668 | -0.746 | -1.03 | -11.4% (inactive) | -0.467 (inactive) | -0.000294 (inactive) | 0.00293 (inactive) | inactive | 15% (inactive) |
| Cc1cc(=O)oc(C)c1C(=O)Nc1ccc2nsnc2c1 | 517 | -2% (inactive) | 3.2% (inactive) | 164% | 0.355 | 0.546 | 0.697 | 5.95% (inactive) | -0.278 (inactive) | -2.8e-05 (inactive) | 0.00564 (inactive) | inactive | -6.75% (inactive) |
| Cc1ccccc1-n1c(=O)/c(=C\c2ccco2)s/c1=C(/C#N)C(=O)Nc1ccccc1 | 677 | -5.8% (inactive) | -17.2% (inactive) | 151% | 0.299 | -0.624 | -0.976 | 9.37% (inactive) | -0.475 (inactive) | -4.4e-05 (inactive) | 0.00343 (inactive) | inactive | -0.051% (inactive) |
| CCc1[nH]c(=O)c(C#N)c2c1CCCC2 | 388 | -8.1% (inactive) | -57.4% (inactive) | 173% | -0.973 | 0.856 | 2.79 | -12.6% (inactive) | -0.495 (inactive) | -0.000126 (inactive) | 0.00393 (inactive) | inactive | 26.8% (inactive) |
| CCOC(=O)Cc1[nH]nc2c1C(c1cc(OC)ccc1OC)C(C#N)=C(N)O2 (stereo not given) | 591 | -5.3% (inactive) | -13.2% (inactive) | 140% | 1.07 | 1.02 | 0.992 | 21% (inactive) | -0.503 (inactive) | -5.8e-05 (inactive) | 0.00642 (inactive) | inactive | -4.63% (inactive) |
| Cc1cccc(-c2nnc3n2N=C(c2ccccc2)CS3)c1 | 713 | 6.8% (inactive) | -55.5% (inactive) | 169% | 0.462 | -0.93 | 1.32 | 16.8% (inactive) | -0.415 (inactive) | -6.7e-05 (inactive) | 0.00492 (inactive) | inactive | 44.7% (inactive) |
| Cc1nc2c(c(N3CCOCC3)n1)OCC(=O)N2 | 562 | -5.6% (inactive) | -63.7% (inactive) | 132% | -1.14 | 0.329 | 1.34 | -4.59% (inactive) | -0.454 (inactive) | -9.1e-05 (inactive) | 0.00529 (inactive) | inactive | 31.8% (inactive) |
| COc1ccc(C(O)C(CN2CCOCC2)c2ccccc2)cc1 (stereo not given) | 393 | -2.8% (inactive) | -22.6% (inactive) | 144% | -0.497 | -1.2 | 2.05 | -2.59% (inactive) | -0.44 (inactive) | -0.00013 (inactive) | 0.00559 (inactive) | inactive | -3.86% (inactive) |

— PubChem BioAssay
